ChEMBL document CHEMBL1806390, “Synthesis and biological evaluation of naphthyl phenyl ethers (NPEs) as novel nonnucleoside HIV-1 reverse transcriptase inhibitors” (Bioorg Med Chem, 2011)
pEC50: −log10 of the molar value.

Tests used:
[1] = system: Human immunodeficiency virus 1; experiment: Antiviral activity against 0.06 MOI Human immunodeficiency virus 1 IIIB infected in C8166 cells assessed as reduction in virus-induced cytopathic effect after 3 days by syncytium reduction assay; format: functional, organism-based; conditions: C8166, 72 h
In short: (§1)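 C8166 cells (4 × 10^5/mL) infected at MOI 0.06 in presence of serial compound dilutions; AZT as drug control. Cultured 3 days at 37 °C, syncytia (multinucleated giant cells) counted under inverted microscope; EC50 = concentration blocking syncytium formation by 50%. Mean of at least two separate experiments.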

[2] = system: Human immunodeficiency virus 1; experiment: Antiviral activity against 0.06 MOI Human immunodeficiency virus 1 IIIB A17 harboring reverse transcriptase K103N and Y181C double mutant infected in C8166 cells assessed as reduction in virus-induced cytopathic effect after 3 days by syncytium reduction assay; format: functional, organism-based; conditions: Human immunodeficiency virus 1, IIIB A17, C8166, 72 h
In short: as §1, with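 “infected with HIV-1 IIIB A17 (K103N+Y181C)” for “infected”, “graded” for “serial”, “concentrations;” for “dilutions;”, “AZT” for “AZT as”, “as” for “=”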

[3] = system: Human immunodeficiency virus 2; experiment: Antiviral activity against Human immunodeficiency virus 2 ROD infected in C8166 cells assessed as reduction in virus-induced cytopathic effect after 3 days by syncytium reduction assay; format: functional, organism-based; conditions: Human immunodeficiency virus 2, ISOLATE ROD, C8166, 72 h; in short: as §1
[4] = Cytotoxicity against human C8166 cells by MTT assay; format: cell-based
In short: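 MTT colorimetric assay on C8166 cells, absorbance read at 570/630 nm; CC50 (concentration reducing viable cells by 50%) taken from dose-response curve. Mean of at least two separate experiments.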

[5] = Selectivity index, ratio of CC50 for human C8166 cells to EC50 for wild type HIV1 IIIB infected in C8166 cells; format: toxicity, cell-based; conditions: read-out: Ratio CC50/EC50
In short: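 SI computed as CC50 (MTT, C8166 cells) divided by EC50 against HIV-1 IIIB from syncytium reduction in C8166 cells at MOI 0.06, 3 days at 37 °C.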

Cc1cc(S(N)(=O)=O)ccc1NC(=O)COc1ccc(F)cc1Oc1cccc2ccccc12
pEC50 [1]: 6.86
pEC50 [2]: 5.77
pEC50 [3]: 4.77
CC50 [4]: 33.1 µM
selectivity ratio [5]: 240

Cc1cc(S(N)(=O)=O)ccc1NC(=O)COc1ccc(F)cc1Oc1ccc2ccccc2c1
pEC50 [1]: 7.34
pEC50 [2]: 5.48
pEC50 [3]: 4.01
CC50 [4]: 68.5 µM
selectivity ratio [5]: 1510

Cc1cc(S(N)(=O)=O)ccc1NC(=O)COc1ccc(Cl)cc1Oc1ccc2ccccc2c1
pEC50 [1]: 7.10
pEC50 [2]: 5.75
pEC50 [3]: 4.56
CC50 [4]: 119 µM
selectivity ratio [5]: 1500

Cc1cc(S(N)(=O)=O)ccc1NC(=O)COc1ccc(Cl)cc1Oc1ccc2cc(Br)ccc2c1
pEC50 [1]: 6.61
pEC50 [2]: 5.60
pEC50 [3]: 4.70
CC50 [4]: 31.3 µM
selectivity ratio [5]: 128

Cc1cc(S(N)(=O)=O)ccc1NC(=O)COc1ccc(Cl)cc1Oc1ccc2ccccc2c1Cl
pEC50 [1]: 6.77
pEC50 [2]: 5.76
pEC50 [3]: 4.88
CC50 [4]: 40.7 µM
selectivity ratio [5]: 241

Cc1cc(S(N)(=O)=O)ccc1NC(=O)COc1ccc(Cl)cc1Oc1ccc2ccccc2c1Br
pEC50 [1]: 7.06
pEC50 [2]: 5.87
pEC50 [3]: 3.86
CC50 [4]: 48.1 µM
selectivity ratio [5]: 547

Cc1cc(S(N)(=O)=O)ccc1NC(=O)COc1ccc(F)cc1Oc1cc2ccccc2cc1C
pEC50 [1]: 6.85
pEC50 [2]: 5.96
pEC50 [3]: 3.90
CC50 [4]: 66.9 µM
selectivity ratio [5]: 476

Cc1cc(S(N)(=O)=O)ccc1NC(=O)COc1ccc(F)cc1Oc1ccc2cc(Br)ccc2c1
pEC50 [1]: 6.74
pEC50 [2]: 5.75
pEC50 [3]: 4.02
CC50 [4]: > 358 µM
selectivity ratio [5]: > 1970

Cc1cc(S(N)(=O)=O)ccc1NC(=O)COc1ccc(F)cc1Oc1ccc2ccccc2c1C
pEC50 [1]: 6.74
pEC50 [2]: 5.94
pEC50 [3]: 4.58
CC50 [4]: 56.1 µM
selectivity ratio [5]: 306

Cc1cc(S(N)(=O)=O)ccc1NC(=O)COc1ccc(F)cc1Oc1ccc2ccccc2c1Br
pEC50 [1]: 7.07
pEC50 [2]: 5.80
pEC50 [3]: 5.21
CC50 [4]: 39.5 µM
selectivity ratio [5]: 460

Cc1cc(S(N)(=O)=O)ccc1NC(=O)COc1ccc(F)cc1Oc1ccc2cc(C#N)ccc2c1
pEC50 [1]: 7.41
pEC50 [2]: 5.99
pEC50 [3]: 3.78
CC50 [4]: > 396 µM
selectivity ratio [5]: > 10200

Cc1cc(S(N)(=O)=O)ccc1NC(=O)COc1ccc(F)cc1Oc1ccc2ccccc2c1Cl
pEC50 [1]: 6.73
pEC50 [2]: 5.51
pEC50 [3]: 3.87
CC50 [4]: 47.1 µM
selectivity ratio [5]: 254

Cc1cc(S(N)(=O)=O)ccc1NC(=O)COc1ccc(F)cc1Oc1ccc2cc(Br)ccc2c1Cl
pEC50 [1]: 7.00
pEC50 [2]: 5.92
pEC50 [3]: 4.94
CC50 [4]: 195 µM
selectivity ratio [5]: 1950

Cc1cc(S(N)(=O)=O)ccc1NC(=O)COc1ccc(Cl)cc1Oc1ccc2cc(C#N)ccc2c1
pEC50 [1]: 6.93
pEC50 [2]: 5.63
pEC50 [3]: < 3.42
CC50 [4]: > 383 µM
selectivity ratio [5]: > 3290

Cc1cc(S(N)(=O)=O)ccc1NC(=O)COc1ccc(F)cc1Oc1ccc2cc(C#N)ccc2c1Br
pEC50 [1]: 8.34
pEC50 [2]: 6.09
pEC50 [3]: 5.36
CC50 [4]: 35.3 µM
selectivity ratio [5]: 7670

Cc1cc(S(N)(=O)=O)ccc1NC(=O)COc1ccc(F)cc1Oc1ccc2cc(C#N)ccc2c1Cl
pEC50 [1]: 8.33
pEC50 [2]: 6.27
pEC50 [3]: 3.63
CC50 [4]: 39.7 µM
selectivity ratio [5]: 8410

Cc1cc(S(N)(=O)=O)ccc1NC(=O)COc1ccc(F)cc1Oc1c(C)cc2ccccc2c1Cl
pEC50 [1]: 6.70
pEC50 [2]: 5.86
pEC50 [3]: 4.72
CC50 [4]: 55.6 µM
selectivity ratio [5]: 280

Cc1cc(S(N)(=O)=O)ccc1NC(=O)COc1ccc(F)cc1Oc1ccc2cccc(F)c2c1
pEC50 [1]: 7.03
pEC50 [2]: 5.84
pEC50 [3]: 4.18
CC50 [4]: 171 µM
selectivity ratio [5]: 1850

Cc1cc(S(N)(=O)=O)ccc1NC(=O)COc1ccc(Cl)cc1Oc1c(C)cc2ccccc2c1Cl
pEC50 [1]: 7.14
pEC50 [2]: 5.97
pEC50 [3]: 5.52
CC50 [4]: 42.6 µM
selectivity ratio [5]: 583

Cc1cc(S(N)(=O)=O)ccc1NC(=O)COc1ccc(Cl)cc1Oc1cc2ccccc2cc1C
pEC50 [1]: 7.23
pEC50 [2]: 6.12
pEC50 [3]: 4.68
CC50 [4]: 76.7 µM
selectivity ratio [5]: 1310

Cc1cc(S(N)(=O)=O)ccc1NC(=O)COc1ccc(Cl)cc1C(=O)c1cc(Cl)cc(C#N)c1
pEC50 [1]: 9.17
pEC50 [2]: 8.86
pEC50 [3]: 5.66
CC50 [4]: > 386 µM
selectivity ratio [5]: > 567000

Cc1cn([C@H]2C[C@H](N=[N+]=[N-])[C@@H](CO)O2)c(=O)[nH]c1=O [ZIDOVUDINE]
pEC50 [1]: 7.98
pEC50 [2]: 8.09
pEC50 [3]: 6.89
CC50 [4]: 5600 µM
selectivity ratio [5]: 529000
